The values below come from ChEMBL document CHEMBL1151482, “Phenolic constituents from the stem bark of Magnolia officinalis” (J Nat Prod, 2009).

≈ marks a conversion by molar mass, not a printed value.

The test system of test [1] is BV-2. The test is described as follows: Antiinflammatory activity in mouse BV2 cells assessed as inhibition of LPS-induced NO production after 24 hrs by Griess reagent method. The settings on record: BV-2, 24 h. The format is functional, cell-based. The method, boiled down: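 Microglial BV2 cells treated with test agents, then stimulated with LPS (0.5 µg/mL); nitrite accumulated in medium over 24 h measured with Griess reagent as NO readout; IC50 taken from concentration-response curves.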
In general terms: The Griess reaction detects nitrite, a stable product of nitric oxide.

Test [2] has as its system Radical scavenging activity. Nature of the test: Antioxidant activity assessed as DPPH free radical scavenging activity. The format is functional. Summed up:
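Diluted drugs combined with DPPH solution in microplate; absorbance read at 517 nm; IC50 derived from concentration-response curves.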
(Loss of DPPH colour is used to gauge radical scavenging.)

Test [3] is described as follows: Inhibition of NADPH oxidase-mediated ROS production in LPS-stimulated mouse BV2 cells after 20 mins by flow cytometry. The format is cell-based. The settings on record: BV-2, 20 min. Summed up:
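BV2 cells preloaded with 2′,7′-dichlorofluorescin diacetate, exposed to test agents for 20 min, then LPS-stimulated; H2O2 quantified 30 min later by flow cytometry, expressed as mean channel fluorescence; IC50 from concentration-response curves.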

Regarding `C=CCc1ccc(O)c(-c2cc(O)ccc2O)c1` [RANDAIOL], the results for the IC50 in test [1] and in test [2] were 1.2 µg/mL (≈ 4.95 µM) and 21.6 µg/mL (≈ 89.2 µM), respectively.

As for `C=CCc1cc(-c2cc(O)ccc2O)ccc1O` [MAGNATRIOL B], the half-maximal inhibitory concentration (IC50) in test [3] worked out at 20.6 µg/mL (≈ 85 µM); in test [1], 0.5 µg/mL (≈ 2.06 µM); in test [2], 27.6 µg/mL (≈ 114 µM).

With `C=CCc1ccc(O)c(-c2cc(C=O)ccc2O)c1` [MAGNALDEHYDE], the IC50 in test [1] was determined as 9.2 µg/mL (≈ 36.2 µM).

For orientation: IC50 means the concentration at which inhibition is half-maximal.
